Rev-erbA mod: modulators of Rev-erb alpha DNA binding, primary screen, biochemical, FITC-DNA, fluorescence polarization, uHTS; Nuclear receptor subfamily 1 group D member 1 (Homo sapiens), P20393; Rev-erbα–FITC-DNA binding, 90 min; activity, % at 10 µM; hit rate 0.79% among 370,000; AID 1259318, 2017;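 active = activity above about 14%, limit read from the data; passing the limit was not always enough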;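 also: 0% = DMSO wells with 35 nM protein and 100% = DMSO wells with 750 nM protein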
NR2E3 ag-1: NR2E3 agonists in two-hybrid cells, primary screen, cell-based, luminescence, CHO-S, Gal4-NCOR/VP16-NR2E3 | luciferase | inhibition of corepressor binding, % at 3.98 µM | hit rate 0.35% among 360,000;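 active = inhibition above the mean of all tested compounds plus 3 SD, cut at about 70% in these data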;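 also: 0% = DMSO with NR2E3 transfected cells and 100% = cells lacking NR2E3 construct; higher means lower luciferase signal from less NR2E3 corepressor binding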
Target sequence (Q9Y5X4 whole entry, looked up, the tested form may be a part): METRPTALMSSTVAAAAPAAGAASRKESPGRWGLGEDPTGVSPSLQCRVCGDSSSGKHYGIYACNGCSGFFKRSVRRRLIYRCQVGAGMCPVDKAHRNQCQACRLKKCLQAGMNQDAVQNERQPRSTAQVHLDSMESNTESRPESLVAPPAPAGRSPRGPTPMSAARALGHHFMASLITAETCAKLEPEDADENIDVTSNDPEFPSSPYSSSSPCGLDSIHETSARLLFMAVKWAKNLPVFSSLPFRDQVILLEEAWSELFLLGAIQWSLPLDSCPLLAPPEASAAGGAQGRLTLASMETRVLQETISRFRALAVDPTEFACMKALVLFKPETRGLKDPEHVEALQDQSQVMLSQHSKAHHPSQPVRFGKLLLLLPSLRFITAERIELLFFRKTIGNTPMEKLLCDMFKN
MC4R antag cAMP: MC4R antagonists of cAMP signaling, primary screen, cell-based, TR-FRET, antagonist arm of biased-ligand search; MC4R-expressing cells, MTII-stimulated cAMP, LANCE TR-FRET; inhibition, % at 6.5 µM; hit rate 0.48% among 360,000; AID 540295, 2011;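 active = inhibition above its plate's cutoff, the mean of tested wells on that plate plus 3 SD, cut at about 29% in these data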;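 also: 0% = Melanotan II alone and 100% = Melanotan II plus saturating MCL0020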
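System: U2OS-MC4R stable cell line; Technique: Eu-cAMP/anti-cAMP TR-FRET, emission 671 nm; Repeats: single well per compound; Also added: Melanotan II; Dosing: one concentration, 6.5 µM nominal; Schedule: 30-min compound, 1-h challenge, 1-h detection, room temperature.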
NR2E3 ag-2: inhibitors of NR2E3-RetCOR corepressor binding, primary screen, NR2E3 agonist project, biochemical, TR-FRET, GST-NR2E3, biotin-RetCOR. Photoreceptor-specific nuclear receptor (Homo sapiens), Q9Y5X4. 1536-well. inhibition of corepressor binding, % at 4.78 µM. hit rate 0.12% among 320,000. AID 2300, 2010;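 active = percent inhibition above the cutoff of mean plus 3 SD of all tested compounds, set per screening campaign, cut at about 20% in these data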;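 also: 0% = DMSO wells and 100% = biotin wells as full block of FRET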
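Material: NR2E3–RetCOR corepressor complex | Quantity: 1.35 nM GST-tagged NR2E3 final | Schedule: 5 h at 4 °C | Replication: Singlicate compound wells | Reagent: RetCOR corepressor, biotinylated, 7 nM | Controls: Biotin wells as high control, 0.6% DMSO wells as low control | Signal: TR-FRET, Eu(K)-anti-GST donor, streptavidin-D2 acceptor, ex 340, em 617/671 nm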
MC4R ag barr: MC4R agonists recruiting beta-arrestin, primary screen, cell-based, luminescence, agonist arm of biased-ligand search; Melanocortin receptor 4 (Homo sapiens), P32245; U2OS MC4R beta-arrestin complementation; percent of melanotan II response, DMSO zero; activation, % at 8.9 µM; hit rate 0.98% among 360,000;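 active = activation above a per-plate cutoff, the mean activation of sample wells on that plate plus 3 SD, cut at about 8% in these data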
PG9 binder: binders of HIV-1 gp120 antibody PG9, primary screen, biochemical, TR-FRET; inhibition, % at 6.7 µM; HIV-1 gp120 / PG9 antibody interaction; TR-FRET gp120-PG9 antibody binding; AID 624416, 2012; hit rate 0.43% among 360,000; in the data active = inhibition above about 8.5%
cAMP nonselect: nonselective cAMP signaling inhibitors, parental cells, counter-screen for MC4R biased antagonist project, cell-based, TR-FRET, U2OS, forskolin, triplicate | inhibition, % at 6.5 µM | shares compounds with MC4R antag cAMP | LANCE TR-FRET | hit rate 26% among 1,600;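 active = mean inhibition over triplicates above the low-control well mean plus 3 SD, set per campaign, cut at about 13% in these data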;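 also: signal is single emission at 671 nm which falls as cellular cAMP rises; 0% = forskolin-stimulated wells and 100% = buffer without forskolin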
MC4R cAMP antag: MC4R cAMP antagonists, retest, confirmation, cell-based, TR-FRET; inhibition, % at 6.5 µM; AID 602195, 2012; MC4R-expressing cells, MTII-stimulated cAMP; shares compounds with MC4R antag cAMP; hit rate 27% among 1,600; in the data active = inhibition above about 29%;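 also: 0% = agonist stimulated wells alone and 100% = agonist stimulated wells plus saturating reference antagonist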
Numbers without * were called inactive. Compounds with a hit are over-represented: about 2.7% of the library has one in this group of screens.

What do the screens show for `Cn1nc(-c2ccc(Cl)cc2)cc1NC(=O)Nc1ccccc1`?
Rev-erbA mod: -4; NR2E3 ag-1: -13; MC4R antag cAMP: 4; NR2E3 ag-2: 5; MC4R ag barr: -1; PG9 binder: 1

How did Cc1ccc(C(=O)NCC(=O)NNC(=O)CN(C)S(=O)(=O)c2ccc(Cl)cc2)s1 do in these assays?
Rev-erbA mod: 3; NR2E3 ag-1: 1; MC4R antag cAMP: 3; NR2E3 ag-2: -1; MC4R ag barr: -3; PG9 binder: -2

What do the screens show for `CCc1ccc(/C=C/c2c[nH]c3ccccc23)[n+](CC)c1`?
Rev-erbA mod: 22; NR2E3 ag-1: -30; MC4R antag cAMP: -12; NR2E3 ag-2: -6; MC4R ag barr: 0; PG9 binder: -4

What do the screens show for `CCCOc1ccc(-c2c(C(=O)N/N=C/c3ccccc3)nnn2-c2nonc2N)cc1`?
Rev-erbA mod: -1; NR2E3 ag-1: 10; MC4R antag cAMP: 30*; NR2E3 ag-2: -1; MC4R ag barr: 0; PG9 binder: -2; cAMP nonselect: 6; MC4R cAMP antag: 10

Results for COc1cc(C(=O)NCC(=O)N/N=C\C(C)=C/c2ccccc2)cc(OC)c1OC ?
Rev-erbA mod: -3; NR2E3 ag-1: 2; MC4R antag cAMP: 30*; NR2E3 ag-2: -1; MC4R ag barr: 0; PG9 binder: -3; cAMP nonselect: -1; MC4R cAMP antag: -4

What do the screens show for `CCn1nc(C)c(NC(=O)/C=C/c2cnn(C)c2C)c1C`?
Rev-erbA mod: 7; NR2E3 ag-1: 2; MC4R antag cAMP: 6; NR2E3 ag-2: 1; MC4R ag barr: -2; PG9 binder: -3

What do the screens show for `CC(=O)N1CCN(c2cc(-c3ccccc3)nc3cc(-c4cccc(Cl)c4)nn23)CC1`?
Rev-erbA mod: 9; NR2E3 ag-1: 0; MC4R antag cAMP: 41*; MC4R ag barr: 5; PG9 binder: 1; cAMP nonselect: 1; MC4R cAMP antag: 8

How did C=CCN(C(=O)CNS(=O)(=O)c1ccccc1)C(C(=O)NCCOC)c1cccnc1 (centres undefined) do in these assays?
Rev-erbA mod: -1; NR2E3 ag-1: -39; MC4R antag cAMP: 29*; NR2E3 ag-2: -1; MC4R ag barr: 1; PG9 binder: 0; cAMP nonselect: -1; MC4R cAMP antag: -6

Results for Cc1ccccc1NC(=O)Nc1nc(C(N)Cc2ccccc2)cs1 (centres undefined) ?
Rev-erbA mod: -1; NR2E3 ag-1: 18; MC4R antag cAMP: -1; MC4R ag barr: 2; PG9 binder: -1

How did CC1=NOC(=O)/C1=C/c1ccc(O)cc1 do in these assays?
Rev-erbA mod: 3; NR2E3 ag-1: -16; MC4R antag cAMP: 35*; NR2E3 ag-2: 6; MC4R ag barr: 0; PG9 binder: 0; cAMP nonselect: -4; MC4R cAMP antag: -38

How did CN(C)C(=O)COC(=O)[C@H](Cc1ccccc1)NC(=O)c1ccco1 do in these assays?
Rev-erbA mod: 7; NR2E3 ag-1: 7; MC4R antag cAMP: 29*; NR2E3 ag-2: -1; MC4R ag barr: -1; PG9 binder: 4; cAMP nonselect: 14*; MC4R cAMP antag: 27

Results for COc1ccccc1NC(=O)NC1CCS(=O)(=O)C1 (centres undefined) ?
Rev-erbA mod: -10; NR2E3 ag-1: -9; MC4R antag cAMP: 34*; NR2E3 ag-2: -1; MC4R ag barr: -1; PG9 binder: -1; cAMP nonselect: 2; MC4R cAMP antag: 5

What do the screens show for `CCOC(=O)c1ccc(NC(=O)c2nc[nH]c2C(=O)NC2CCN(C(=O)OC(C)(C)C)CC2)cc1`?
Rev-erbA mod: 4; NR2E3 ag-1: 16; MC4R antag cAMP: 3; NR2E3 ag-2: 3; MC4R ag barr: 0; PG9 binder: 0

Results for Cc1ccc(NC(=O)c2ccc(Br)o2)cc1S(=O)(=O)N(C)C ?
Rev-erbA mod: 6; NR2E3 ag-1: -52; MC4R antag cAMP: 9; NR2E3 ag-2: -1; MC4R ag barr: -1; PG9 binder: 0

What do the screens show for `CCCCC1=CC2=C(c3ccco3)C(=O)C(C)(OC(=O)c3ccc(OC)cc3)C(=O)C2=CN1Cc1ccco1` (centres undefined)?
NR2E3 ag-1: -35; MC4R antag cAMP: 18; NR2E3 ag-2: 17; MC4R ag barr: -2

Results for CCOC(=O)C(NC(=O)CC)(Nc1ccc(S(N)(=O)=O)cc1)C(F)(F)F (centres undefined) ?
Rev-erbA mod: 2; NR2E3 ag-1: -28; MC4R antag cAMP: 8; NR2E3 ag-2: -5; MC4R ag barr: 1; PG9 binder: -2

What do the screens show for `O=C(NC1CC2CCCC(C1)N2Cc1ccccc1)C1CCCCC1` (centres undefined)?
Rev-erbA mod: -3; NR2E3 ag-1: 3; MC4R antag cAMP: -1; NR2E3 ag-2: -4; MC4R ag barr: 0; PG9 binder: -2

Results for Cn1ccsc1=NC(=O)c1ccc(Cl)c([N+](=O)[O-])c1 ?
Rev-erbA mod: -16; NR2E3 ag-1: -20; MC4R antag cAMP: 35*; NR2E3 ag-2: 2; MC4R ag barr: 0; PG9 binder: 2; cAMP nonselect: 4; MC4R cAMP antag: -1

Results for COc1ccc2c(c1)c1ncn(CCN3CCCCC3)c(=O)c1n2C ?
Rev-erbA mod: -10; NR2E3 ag-1: 0; MC4R antag cAMP: 4; NR2E3 ag-2: 0; MC4R ag barr: 1; PG9 binder: 1

How did CS(=O)(=O)c1ccc(C(=O)OCC(=O)NC23CC4CC(CC(C4)C2)C3)cc1[N+](=O)[O-] do in these assays?
Rev-erbA mod: -1; NR2E3 ag-1: -10; MC4R antag cAMP: 50*; NR2E3 ag-2: 2; MC4R ag barr: -4; PG9 binder: -1; cAMP nonselect: 4; MC4R cAMP antag: 62*

How did Cc1ccc(C=NNc2nc3c([nH]2)c(=O)n(C)c(=O)n3C)cc1 do in these assays?
Rev-erbA mod: -4; NR2E3 ag-1: -21; MC4R antag cAMP: 43*; MC4R ag barr: -2; PG9 binder: -8; cAMP nonselect: 2; MC4R cAMP antag: 0

Screening data (PubChem)
